Experimental data taken from ChEMBL document CHEMBL4138074, “(Indolylalkyl)piperidine carbamates as inhibitors of fatty acid amide hydrolase (FAAH)” (Medchemcomm, 2017).

Tests used:
[1] = target: T1, Fatty-acid amide hydrolase 1 (Rattus norvegicus, UniProt P97612); assay: Inhibition of FAAH in rat brain microsomes assessed as reduction in enzyme-mediated 4-pyren-1-ylbutanoic acid release using N-(2-hydroxyethyl)-4-pyren-1-ylbutanamide as substrate incubated fro 60 mins by reversed phase HPLC method
T1 sequence (P97612 whole entry): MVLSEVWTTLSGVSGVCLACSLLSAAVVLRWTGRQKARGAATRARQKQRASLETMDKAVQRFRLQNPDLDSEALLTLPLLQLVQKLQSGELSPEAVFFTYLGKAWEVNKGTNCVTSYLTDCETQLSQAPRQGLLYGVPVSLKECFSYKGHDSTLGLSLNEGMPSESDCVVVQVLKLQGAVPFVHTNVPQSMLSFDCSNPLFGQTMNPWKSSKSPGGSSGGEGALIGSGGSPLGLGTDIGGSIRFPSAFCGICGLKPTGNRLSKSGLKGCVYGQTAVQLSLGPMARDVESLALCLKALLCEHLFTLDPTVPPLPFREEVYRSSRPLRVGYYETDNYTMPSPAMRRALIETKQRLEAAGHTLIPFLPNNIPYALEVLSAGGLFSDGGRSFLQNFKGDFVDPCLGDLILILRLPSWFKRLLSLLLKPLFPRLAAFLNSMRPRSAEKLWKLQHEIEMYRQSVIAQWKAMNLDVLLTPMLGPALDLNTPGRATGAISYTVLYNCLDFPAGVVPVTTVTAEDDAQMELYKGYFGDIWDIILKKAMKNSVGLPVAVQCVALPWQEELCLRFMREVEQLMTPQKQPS
Procedure, shortened: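 Rat brain microsomes as enzyme source; fluorogenic substrate N-(2-hydroxyethyl)-4-pyren-1-ylbutanamide, with Triton X-100 in the incubation buffer to solubilize substrate and stabilize the membrane-bound enzyme. Incubation 60 min. Released 4-pyren-1-ylbutanoic acid quantified by reversed-phase HPLC with fluorescence detection, using 6-pyren-1-ylhexanoic acid as internal standard. Product is compared with and without inhibitor. IC50 is the mean of at least two independent determinations.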

[2] = Metabolic stability in porcine blood plasma assessed as parent compound remaining incubated fro 30 mins by HPLC and MS-detection based method; type: ADME, cell-free, Sus scrofa; details: pig, read-out: Stability
Procedure, shortened: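 Porcine blood plasma incubation, 30 min. Remaining parent quantified by reversed-phase HPLC with MS detection and reported as percent remaining. Mean ± SD, n = 3 independent determinations.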

[3] = Metabolic stability in rat liver S9 fractions assessed as parent compound remaining in presence of NADPH incubated fro 30 mins by HPLC and MS-detection based method; type: ADME, subcellular, S9 fraction; details: read-out: Stability
Procedure, shortened: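 Compound incubated with rat liver S9 fraction plus cofactor NADPH for 30 min. Parent remaining measured by reversed-phase HPLC with MS detection and expressed as percent of parent. Mean ± SD of three independent determinations.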

| IC50 [1] [nM] | remaining at 0.5 h [2] [%] | remaining at 0.5 h [3] [%] | SMILES |
| --- | --- | --- | --- |
| 46 | 93 | 82 | O=C(Oc1ccccc1)N1CCC(CCn2ccc3ccc(F)cc32)CC1 |
| 180 | 87 | 78 | O=C(Oc1ccccc1)N1CCC(CCCCn2ccc3ccccc32)CC1 |
| 110 | – | – | O=C(Oc1ccccc1)N1CCC(CCn2ccc3c(F)cccc32)CC1 |
| 130 | – | – | O=C(Oc1ccccc1)N1CCC(CCn2ccc3cc(F)ccc32)CC1 |
| 970 | – | – | N#Cc1ccc2c(ccn2CCC2CCN(C(=O)Oc3ccccc3)CC2)c1 |
| 410 | – | – | O=C(Oc1ccccc1)N1CCC(CCn2ccc3cc(Cl)ccc32)CC1 |
| 52 | – | – | O=C(Oc1ccccc1)N1CCC(CCn2ccc3cccc(F)c32)CC1 |
| 9800 | 93 | 63 | O=C(Oc1ccccc1)N1CCC(Cn2ccc3ccccc32)CC1 |
| 360 | – | – | COc1ccc2c(ccn2CCC2CCN(C(=O)Oc3ccccc3)CC2)c1 |
| 700 | – | – | Cc1ccc2c(ccn2CCC2CCN(C(=O)Oc3ccccc3)CC2)c1 |
| 110 | 94 | 87 | O=C(Oc1ccccc1)N1CCC(CCn2ccc3ccccc32)CC1 |
| 570 | 93 | 80 | O=C(Oc1ccccc1)N1CCC(CCCn2ccc3ccccc32)CC1 |
| 410 | – | – | O=C(Oc1ccccc1)N1CCC(CCn2c3ccccc3c3ccccc32)CC1 |
| 1700 | – | – | O=C(Oc1ccccc1)N1CCC(CCn2ccc3ncccc32)CC1 |

| SMILES | IC50 [1] [nM] | remaining at 0.5 h [2] [%] | remaining at 0.5 h [3] [%] |
| --- | --- | --- | --- |
| O=C(Oc1ccccc1)N1CCN(CCn2ccc3ccncc32)CC1 | 310 | – | – |
| CN(CCCCCn1ccc2ccc(F)cc21)C(=O)Oc1ccccc1 | 1600 | 93 | 65 |
| O=C(Oc1ccccc1)N1CCN(CCn2ccc3ccc(F)cc32)CC1 | 180 | – | – |
| O=C(Oc1ccccc1)N1CCN(CCn2ccc3cccnc32)CC1 | 200 | – | – |
| O=C(Oc1ccccc1)N1CCN(CCn2ccc3cnccc32)CC1 | 790 | – | – |
